From ChEMBL document CHEMBL1938309, “Stereochemical diversity of AI-2 analogs modulates quorum sensing in Vibrio harveyi and Escherichia coli” (Bioorg Med Chem, 2012)
Active and inactive are the calls of the source. The calls are words filed in the database; no cut-off is given here.

tested on: Escherichia coli; test: Agonist activity at LsrB receptor in LsrF-, LsrG-, luxS-deficient Escherichia coli KX1446 assessed as induction of lsr gene expression at 150 uM after 4.5 to 5 hrs by LacZ reporter gene assay; format: functional; conditions: not given
How it was run: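 E. coli KX1446 carrying lsr-lacZ fusion grown in LB; analog diluted from 2 mM stock in 0.01 M H2SO4, final 150 μM, no DPD added. Acid-water and AI-2 controls per series; triplicate independent cultures.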

Row | SMILES | Activity
1 | CC(=O)C(=O)[C@H](O)[C@@H](C)O | inactive
2 | CC(=O)C(=O)[C@@H](O)[C@@H](C)O (single isomer, unassigned) | inactive
3 | CC(=O)C(=O)[C@@H](O)[C@H](C)O | inactive
4 | CC(=O)C(=O)[C@H](O)[C@H](C)O | inactive

tested on: Escherichia coli; test: Agonist activity at LsrB receptor in LsrF-, LsrG-, luxS-deficient Escherichia coli KX1446 assessed as increase in receptor agonist DPD-induced lsr gene expression at 150 uM after 4.5 to 5 hrs by LacZ reporter gene assay; format: functional; conditions: not given
How it was run: (§1)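 E. coli lsr-lacZ reporter KX1446 in LB with overnight culture aliquot; analogs at final 15 or 150 μM added from 2 mM stocks in 0.01 M H2SO4, with 20 µM DPD present. Acid-water and AI-2 controls.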

Row | SMILES | Activity
5 | CC(=O)C(=O)[C@H](O)[C@@H](C)O | inactive
6 | CC(=O)C(=O)[C@@H](O)[C@H](C)O | Active

tested on: Escherichia coli; test: Agonist activity at LsrB receptor in LsrF-, LsrG-, luxS-deficient Escherichia coli KX1446 assessed as increase in receptor agonist DPD-induced lsr gene expression at 15 uM after 4.5 to 5 hrs by LacZ reporter gene assay; format: functional; conditions: not given; how it was run: as §1

Row | SMILES | Activity
7 | CC(=O)C(=O)[C@H](O)[C@@H](C)O | inactive
8 | CC(=O)C(=O)[C@@H](O)[C@H](C)O | Active

molecular target: Autoinducer 2-binding periplasmic protein LuxP (Vibrio harveyi) (UniProt P54300); test: (§2) Binding affinity to Vibrio harveyi CFP/YFP-tagged LuxP receptor assessed as decrease in FRET ratio; conditions: not given
How it was run: (§3)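 Purified CFP-LuxP-YFP chimera, 12.5 µg ml⁻¹, in 25 mM sodium phosphate pH 8, 35 mM NaCl, 1 mM borate; serially diluted compounds (in 0.01 M H2SO4 water), 2.5 µl into 280 µl reaction. FRET ratio 527/485 nm; lower ratio indicates binding. EC50 from dose series; standard deviations shown.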

Sequence of Autoinducer 2-binding periplasmic protein LuxP (Vibrio harveyi) (P54300 whole entry): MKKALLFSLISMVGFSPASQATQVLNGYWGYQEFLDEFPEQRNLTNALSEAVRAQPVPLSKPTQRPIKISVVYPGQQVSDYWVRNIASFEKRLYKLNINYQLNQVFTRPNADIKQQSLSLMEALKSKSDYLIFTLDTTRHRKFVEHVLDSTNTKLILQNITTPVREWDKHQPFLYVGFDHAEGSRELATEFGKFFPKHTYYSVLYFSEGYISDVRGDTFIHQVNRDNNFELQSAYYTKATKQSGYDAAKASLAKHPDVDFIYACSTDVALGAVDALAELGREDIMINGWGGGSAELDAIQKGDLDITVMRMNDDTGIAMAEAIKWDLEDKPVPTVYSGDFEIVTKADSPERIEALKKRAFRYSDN

Row | Activity | SMILES
9 | Dose-dependent effect | CC(=O)C(=O)[C@H](O)[C@@H](C)O
10 | Dose-dependent effect | CC(=O)C(=O)[C@@H](O)[C@@H](C)O (single isomer, unassigned)
11 | Dose-dependent effect | CC(=O)C(=O)[C@@H](O)[C@H](C)O
12 | Dose-dependent effect | CC(=O)C(=O)[C@H](O)[C@H](C)O

molecular target: T1, Autoinducer 2-binding periplasmic protein LuxP (Vibrio harveyi, UniProt P54300); test: as §2; conditions: not given; how it was run: as §3
T1 sequence (P54300 whole entry): as above

Row | EC50 [µM] | SMILES
13 | 11.6 | CC(=O)C(=O)[C@H](O)[C@@H](C)O
14 | 0.14 | CC(=O)C(=O)[C@@H](O)[C@@H](C)O (single isomer, unassigned)
15 | 0.032 | CC(=O)C(=O)[C@@H](O)CO
16 | 1.87 | CC(=O)C(=O)[C@@H](O)[C@H](C)O
17 | 10 | CC(=O)C(=O)[C@H](O)[C@H](C)O

molecular target: T1, Autoinducer 2-binding periplasmic protein LuxP; test: Agonist activity at Vibrio harveyi MM32 LuxP receptor assessed as induction of bioluminescence after 5 hrs 30 mins; format: functional; conditions: not given
How it was run: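 MM32 reporter grown in AB medium; compounds serially diluted in 0.01 M H2SO4 water, without added DPD. Light counted as cpm after 5 h 30 min at 30 °C. EC50 from four-parameter sigmoidal fit by non-linear least squares; error bars are standard deviations.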

Row | EC50 [µM] | SMILES
18 | 19.5 | CC(=O)C(=O)[C@H](O)[C@@H](C)O
19 | 0.65 | CC(=O)C(=O)[C@@H](O)[C@@H](C)O (single isomer, unassigned)
20 | 0.076 | CC(=O)C(=O)[C@@H](O)CO
21 | 6.21 | CC(=O)C(=O)[C@@H](O)[C@H](C)O
22 | 26.5 | CC(=O)C(=O)[C@H](O)[C@H](C)O

molecular target: T1, Autoinducer 2-binding periplasmic protein LuxP; test: Antagonist activity at Vibrio harveyi MM32 LuxP receptor assessed as decrease in receptor agonist DPD-induced bioluminescence after 5 hrs 30 mins; format: functional; conditions: not given
How it was run: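 V. harveyi MM32 in AB medium with 0.1 μM DPD plus serial dilutions of test compound (in 0.01 M H2SO4 water). Luminescence read as cpm after 5 h 30 min at 30 °C; IC50 by four-parameter sigmoidal non-linear least-squares fitting.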

Row | IC50 [µM] | SMILES
23 | 160 | CC(=O)C(=O)[C@H](O)[C@@H](C)O
24 | 57.5 | CC(=O)C(=O)[C@@H](O)[C@H](C)O

tested on: Vibrio harveyi; test: Growth inhibition of Vibrio harveyi MM32 at 0.1 mM after 5 hrs; format: organism-based; conditions: in vivo, 100 µM

Row | SMILES | growth inhibition (GI)
25 | CC(=O)C(=O)[C@H](O)[C@@H](C)O | Toxic
26 | CC(=O)C(=O)[C@@H](O)[C@@H](C)O (single isomer, unassigned) | Toxic
27 | CC(=O)C(=O)[C@@H](O)CO | Toxic
28 | CC(=O)C(=O)[C@@H](O)[C@H](C)O | Toxic
29 | CC(=O)C(=O)[C@H](O)[C@H](C)O | Toxic

molecular target: T1, Autoinducer 2-binding periplasmic protein LuxP; test: Agonist activity at Vibrio harveyi LuxP receptor; format: functional; conditions: not given

Row | EC50 [µM] | SMILES
30 | 30 | O=C(C(=O)C(F)(F)F)[C@@H](O)CO
31 | 30 | CC(=O)C(=O)[C@H](O)CO

tested on: not listed separately; test: Inhibition of […]-deficient Salmonella Typhimurium Met844 Quorum sensing system by lacZ reporter gene assay; design: species or system Salmonella enterica subsp. enterica serovar Typhimurium; conditions: not given

Row | IC50 [µM] | SMILES
32 | 5 | CCCCCC(=O)C(=O)[C@@H](O)CO
